# Screening data as filed in PubChem BioAssay.
# OXTR ag = human OXTR agonists, primary screen, fluorescence, CHO-OTR cells, Fluo-8 calcium; activation, % at 3 µM; 320,000 compounds, 0.32% hits; Fluo-8 calcium fluorescence; normalized: DMSO 0%, oxytocin 100%;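 active means activation above the mean of all tested compounds plus 3 SD, cutoff set per screening run, cut at about 20% in these data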;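 further: peak over basal fluorescence ratio from a 100 s FLIPR kinetic read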
# CHO parental Ca = ATP-evoked calcium signal inhibitors, parental CHO, primary screen, counter-screen for OX1R antagonist project, cell-based, fluorescence, Fluo-8 calcium dye; 330,000 compounds, 0.63% hits; parental CHO-K1, ATP-induced calcium, Fluo-8 fluorescence; inhibition, % at 5.6 µM;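 active means inhibition above that plate's mean sample inhibition plus 3 SD, cut at about 26% in these data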;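 further: 0% = ATP-challenged DMSO wells and 100% = DMSO wells without ATP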
#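 material = parental CHO cells | also added = ATP as calcium-mobilizing challenge | dosing = single point at 5.6 µM | detection = intracellular calcium via Fluo-8 no-wash fluorescent dye | read-out = % inhibition | benchmarks = low control ATP plus DMSO, high control DMSO only | repeats = one well per compound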
# V1aR counter = agonists of human V1a receptor, primary screen, counter-screen for OXTR agonist project, fluorescence, CHO-V1R cells; 320,000 compounds, 0.25% hits; Vasopressin V1a receptor (Homo sapiens), P37288; activation, % at 3 µM; Fluo-8 calcium fluorescence, agonist mode; 0% DMSO, 100% 3 nM vasopressin;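 active means activation above the mean activation of all tested compounds plus 3 SD, per screening run, cut at about 20% in these data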;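 further: signal is peak over basal fluorescence ratio across a 100 second FLIPR read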
# OXTR potentiator = human OXTR potentiators, primary screen, fluorescence, CHO-OTR cells, Fluo-8 calcium; Oxytocin receptor (Homo sapiens), P30559; Fluo-8 calcium fluorescence, potentiator mode; 0% = oxytocin EC15, 100% = EC100; activation, % at 3 µM; 320,000 compounds, 0.061% hits;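 active means activation above that plate's cutoff, the mean activation of tested compounds plus 3 SD, cut at about 6.6% in these data, passing the limit was not always enough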;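 further: 100% uses oxytocin at 75 nM as the full agonist control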
#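 test system = CHO-OTR cells, human receptor | compound = single-point 3.0 µM | schedule = 6 min compound pre-incubation at room temperature, 100 s kinetic read | signal = Fluo-8 no-wash calcium dye fluorescence, excitation 470-495 nm, emission 515-575 nm | repeats = single well per compound, singlicate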
# OX1R antag-1 = antagonists of human orexin 1 receptor (OX1R) | OX1R-expressing cells, FRET antagonist read-out | inhibition, % at 6.6 µM | 330,000 compounds, 1.8% hits; in the data active means inhibition mostly above about 38%, no sharp cut-off; inactive means mostly below about 40%;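 further: 0% = agonist challenge alone and 100% = reference antagonist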
# Target sequence (O43613 whole entry, looked up): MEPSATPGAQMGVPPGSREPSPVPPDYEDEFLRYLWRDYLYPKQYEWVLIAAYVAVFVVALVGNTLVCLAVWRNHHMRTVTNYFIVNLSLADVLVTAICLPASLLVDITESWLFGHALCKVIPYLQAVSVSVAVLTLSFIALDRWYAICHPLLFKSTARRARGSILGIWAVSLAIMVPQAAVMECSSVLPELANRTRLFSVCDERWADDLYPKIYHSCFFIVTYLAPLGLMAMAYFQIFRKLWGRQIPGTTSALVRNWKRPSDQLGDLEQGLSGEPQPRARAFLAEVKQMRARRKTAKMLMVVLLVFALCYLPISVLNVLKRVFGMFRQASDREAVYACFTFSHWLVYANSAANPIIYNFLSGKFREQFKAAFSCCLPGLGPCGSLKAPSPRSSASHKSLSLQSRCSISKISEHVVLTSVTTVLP
# OX1R antag-2 = OX1R (HCRTR1) antagonists, primary screen, fluorescence, CHO/OX1R cells, Fluo-8 calcium, orexin A | Fluo-8 calcium fluorescence | inhibition, % at 5 µM | 330,000 compounds, 0.43% hits | AID 434989, 2010;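 active means inhibition above its plate's threshold, mean inhibition of all tested compounds on the plate plus 3 SD, cut at about 37% in these data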;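 further: 0% = orexin A challenge wells and 100% = SB-334867-A antagonist wells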
# OX1R Fluo8 conf = OX1R (HCRTR1) antagonists, confirmation, fluorescence, CHO/OX1R cells, Fluo-8 calcium, orexin A; 1,100 compounds, 38% hits; orexin A calcium Fluo-8 fluorescence; inhibition, % at 5 µM; AID 492963, 2010; shares compounds with OX1R antag-2; in the data active means inhibition above about 29%;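 further: 0% = agonist challenge alone and 100% = reference antagonist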
# CHO Ca triplic = ATP-evoked calcium inhibition in parental CHO, counter-screen for OX1R antagonist project, cell-based, fluorescence, CHO-K1, triplicate | shares compounds with OX1R antag-2 | ATP-induced calcium, Fluo-8 fluorescence | inhibition, % at 5.6 µM | 1,100 compounds, 9.3% hits;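 active means inhibition above a per-plate limit, the mean inhibition of that plate's test compounds plus 3 SD, cut at about 25% in these data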;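 further: 0% = ATP challenge with DMSO and 100% = DMSO without ATP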
# Active calls of the source: *; / = no result shown. Sampled rows, rich in hits. Any-hit rate of the full collection: about 2.6%.
SMILES,OXTR ag,CHO parental Ca,V1aR counter,OXTR potentiator,OX1R antag-1,OX1R antag-2,OX1R Fluo8 conf,CHO Ca triplic
O=C(Cc1cccs1)NCc1ccccc1Br,-1,-8,-1,-19,-4,-23,/,/
CC(C)C(=O)Nc1ccc(C(=O)NNC(=S)NC(=O)c2cccs2)cc1,-2,-8,0,0,14,-6,/,/
C[C@@H](CSc1ccc(Br)cc1)CN1CC[C@H](NC(=O)OCc2ccccc2)CCC1=O,3,18,11,-7,0,53*,-4,0
Cn1c(=O)c2c(nc(NCc3ccc4c(c3)OCO4)n2Cc2ccccc2)n(C)c1=O,-2,-6,-1,-3,27,-12,/,/
CNc1cc(CSC)nc(SCc2ccc(Cl)cc2Cl)n1,2,-12,0,-7,36,53*,3,-9
CCn1c(SCC(=O)Nc2ccc(N3CCOCC3)cc2)nnc1-c1ccco1,-1,5,-1,-5,16,-6,/,/
COC(=O)c1ccc2c(c1)C(C)(C)C(/C=C/c1ccc(O)cc1)=[N+]2C,18,14,16,-10,25,31,66*,52*
COc1ccc(OCC(=O)Nc2cc(OC)ccc2N2CCCCC2)cc1,-1,-31,0,-11,7,-36,/,/
O=C(CSCc1cccc(Cl)c1)OCc1nc2ccsc2c(=O)[nH]1,0,-17,0,-6,10,-22,/,/
O=C(CCNC(=O)c1ccc(Br)o1)NC1CCCC1,0,-5,1,-1,2,23,7,-18
CCN1C(=O)C(=O)N(Cc2ccc(OC)c(F)c2)C1=O,1,-9,0,1,19,-14,/,/
O=C(NCCN1C(=O)S/C(=C\c2ccccc2)C1=O)c1cc(S(=O)(=O)N2CCOCC2)c(Cl)cc1Cl,14,19,9,-12,34,30,59*,4
Cc1cc(C)n(-c2nc(-c3cccc(Cl)c3)cs2)n1,-2,-26,1,-12,47,41*,6,-17
COc1cc(/C=C/C(=O)CC(=O)/C=C/c2ccc(O)c(OC)c2)ccc1O,33*,23,24*,-22,10,34,31*,30*
COc1ccccc1CNC(=O)CSc1ccc(-c2cccc([N+](=O)[O-])c2)nn1,-2,-8,-1,-3,17,-29,/,/
O=C(CCc1ccncc1)NC1CCCc2c1cnn2-c1cc(F)cc(F)c1 (stereo not given),1,-14,3,-4,16,46*,1,-12
N#CC1=C(N)Nc2ncnn2C1c1ccccc1 (stereo not given),0,3,1,-4,7,-3,/,/
C[C@H](CO)N1C[C@H](C)[C@@H](CN(C)Cc2ccc(Cl)c(Cl)c2)Oc2c(NS(=O)(=O)c3cccs3)cccc2C1=O,9,-28,2,-9,12,7,/,/
CC(=O)c1ccc(NC(=O)/C(=C\c2cccs2)NC(=O)c2ccco2)cc1,0,-7,0,-6,15,-17,/,/
CCN(CC)S(=O)(=O)c1ccc2oc(SCC(=O)NC3CC3)nc2c1,0,-13,0,-2,6,-13,/,/
Cc1cc(SCC(=O)N/N=C/c2ccc(O)c(O)c2O)c(C)cc1Br,0,-1,5,-17,17,4,/,/
COc1ccc(CNC(=O)CCCC(=O)n2nc(C)c3ccccc32)cc1,-1,-16,1,3,1,-17,/,/
COC(=O)c1ccc(Nc2ccc3nonc3c2[N+](=O)[O-])cc1,2,-3,1,3,5,-3,/,/
COc1ccc(NC(=O)c2ccc(C)cc2Cl)c([N+](=O)[O-])c1,-2,9,-1,-15,35,-23,/,/
COc1ccc(C(=O)OCC(=O)c2c(N)n(C)c(=O)n(C)c2=O)c(OC)c1OC,4,-2,1,4,4,9,/,/
SMILES,OXTR ag,CHO parental Ca,V1aR counter,OXTR potentiator,OX1R antag-1,OX1R antag-2,OX1R Fluo8 conf,CHO Ca triplic
Cc1ccc2nc3n(c(=O)c2c1)-c1ccccc1C(=O)NC3Cc1ccc(O)cc1 (stereo not given),4,0,1,-5,8,-12,/,/
O=C(N/N=C1\C2CN3CCN(C2)CC1(c1ccccc1)C3)c1ccc(F)cc1,0,-5,0,-4,5,-13,/,/
COc1ccc(CCNCC(O)COc2cccc(C(C)=O)c2)cc1OC (stereo not given),-1,-18,1,-15,6,-29,/,/
CCOc1ccc(-c2c(C(=O)N/N=C/c3cccs3)nnn2-c2nonc2N)cc1,12,-14,14,0,5,-15,/,/
COC(=O)[C@H](Cc1c[nH]c2ccccc12)NC(=O)CCCc1c[nH]c2ccccc12,7,23,18,-15,40,47,64*,15
O=C(CCCOc1ccccc1)Nc1cccc([N+](=O)[O-])c1,8,12,7,-24,31,40,7,0
COCCN=c1scc(-c2cc(OC)ccc2OC)n1/N=C/c1c[nH]c2ccccc12,3,0,4,-14,42,31,35*,-10
COCCC(=O)N1CCC(Oc2ccc(C(=O)N3CCCC(CCCO)C3)cc2)CC1 (stereo not given),1,-9,2,-6,25,-12,/,/
CCC(Oc1ccccc1)C(=O)OCC(=O)Nc1sccc1C(N)=O (stereo not given),18,0,12,-11,13,44*,17,18
COc1ccccc1C(C)Nc1nc(-c2cccnc2)nc2ccccc12 (stereo not given),-1,-25,0,2,39,-29,/,/
C=CCSc1cc(C)nc2c(-c3ccccc3)cnn12,-2,-19,-1,-10,14,-26,/,/
O=C(CCCN1C(=O)/C(=C/c2ccccc2Cl)SC1=S)Nc1ccccn1,-2,-24,0,-16,18,-29,/,/
